From ChEMBL document CHEMBL1139225, “Metabolism-based identification of a potent thrombin receptor antagonist” (J Med Chem, 2007)
≈ marks a conversion by molar mass, not a printed value. Calls of active or inactive are those of the source. No cut-off for these calls is given here.

Legend:
[1] = target: T1, Proteinase-activated receptor 1 (Homo sapiens, UniProt P25116); assay: Displacement of [3H]haTRAP from PAR1 in human platelet membrane; type: cell membranes
T1 sequence (P25116 whole entry): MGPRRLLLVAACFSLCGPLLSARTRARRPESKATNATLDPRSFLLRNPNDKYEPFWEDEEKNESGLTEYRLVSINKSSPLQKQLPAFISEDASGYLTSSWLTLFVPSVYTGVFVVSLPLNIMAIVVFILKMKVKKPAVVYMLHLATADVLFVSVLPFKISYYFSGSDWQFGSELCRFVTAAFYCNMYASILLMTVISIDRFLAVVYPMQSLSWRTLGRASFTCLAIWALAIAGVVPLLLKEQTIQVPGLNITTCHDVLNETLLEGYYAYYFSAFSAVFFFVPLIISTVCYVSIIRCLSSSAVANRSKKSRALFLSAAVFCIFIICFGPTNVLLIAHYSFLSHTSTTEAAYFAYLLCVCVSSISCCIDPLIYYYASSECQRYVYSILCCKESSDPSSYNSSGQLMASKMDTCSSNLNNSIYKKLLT

[2] = AUC (0-6h) in rat after oral administration; type: ADME, organism-based; set-up: time < 6 hr, route oral; details: plasma
[3] = system: Platelet; assay: Inhibition of ADP-induced human platelet aggregation; type: functional, cell-based
Outline: (§1)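 Washed platelets from healthy human donors who had been aspirin-free for 7 days were preincubated with the compound for 1 h. Aggregation was then triggered by 0.3 µM haTRAP, or by ADP for the specificity test. IC50 was derived for the haTRAP response.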

[4] = AUC (0-24h) in cynomolgus monkey at 1 mg/kg, po; type: ADME, organism-based, Macaca fascicularis; set-up: time < 24 hr, dose 1 mg/kg, route oral; details: plasma
Outline: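 Cynomolgus monkeys received a single oral dose of 1 mg/kg in 20% HPβCD. Blood levels were followed at various time points afterwards.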

[5] = target: Cytochrome P450 2D6 (Homo sapiens, UniProt P10635); assay: Inhibition of cytochrome P450 2D6 in human liver microsomes up to 10 uM; type: ADME, Microsome
Chain of Cytochrome P450 2D6 (P10635 whole entry): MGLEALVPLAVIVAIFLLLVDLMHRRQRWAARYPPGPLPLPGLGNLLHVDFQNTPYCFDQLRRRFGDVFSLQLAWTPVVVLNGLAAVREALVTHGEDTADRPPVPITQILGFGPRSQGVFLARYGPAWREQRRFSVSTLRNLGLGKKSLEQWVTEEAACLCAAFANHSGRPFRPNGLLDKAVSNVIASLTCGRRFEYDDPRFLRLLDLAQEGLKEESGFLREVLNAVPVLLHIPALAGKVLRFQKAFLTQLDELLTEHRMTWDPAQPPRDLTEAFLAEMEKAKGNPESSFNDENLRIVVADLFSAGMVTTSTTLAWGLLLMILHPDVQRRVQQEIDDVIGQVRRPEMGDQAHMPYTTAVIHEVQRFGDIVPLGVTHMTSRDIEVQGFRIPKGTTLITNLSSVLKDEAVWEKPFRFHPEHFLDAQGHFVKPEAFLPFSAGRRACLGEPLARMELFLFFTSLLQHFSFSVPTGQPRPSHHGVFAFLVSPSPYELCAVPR
Outline: (§2)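 Human liver microsomes. The compound was tested at concentrations up to 10 µM for inhibition of CYP2D6, 3A4, 2C9 and 2C19.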

[6] = Inhibition of haTRAP-induced human platelet aggregation; type: functional, cell-based; outline: as §1
[7] = target: Cytochrome P450 2C19 (Homo sapiens, UniProt P33261); assay: Inhibition of cytochrome P450 2C19 in human liver microsomes up to 10 uM; type: ADME, Microsome; outline: as §2
Chain of Cytochrome P450 2C19 (P33261 whole entry): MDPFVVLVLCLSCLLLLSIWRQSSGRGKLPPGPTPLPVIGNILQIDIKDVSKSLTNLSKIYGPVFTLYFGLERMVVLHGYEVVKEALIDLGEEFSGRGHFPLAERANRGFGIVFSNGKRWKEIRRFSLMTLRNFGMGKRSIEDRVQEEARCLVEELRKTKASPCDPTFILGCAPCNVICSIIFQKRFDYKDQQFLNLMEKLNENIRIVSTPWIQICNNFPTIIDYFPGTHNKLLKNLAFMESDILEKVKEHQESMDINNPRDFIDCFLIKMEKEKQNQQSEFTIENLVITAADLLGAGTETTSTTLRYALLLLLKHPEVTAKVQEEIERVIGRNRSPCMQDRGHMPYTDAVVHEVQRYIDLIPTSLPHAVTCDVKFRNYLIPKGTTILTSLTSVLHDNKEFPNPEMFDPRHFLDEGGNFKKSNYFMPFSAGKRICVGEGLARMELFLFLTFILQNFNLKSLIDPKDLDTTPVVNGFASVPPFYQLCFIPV

[8] = Bioavailability in cynomolgus monkey; type: ADME, organism-based, Macaca fascicularis; details: in vivo
[9] = Inhibition of haTRAP-induced platelet aggregation in cynomolgus monkey at 1 mg/kg after 24 hr; type: functional; details: Macaca fascicularis
Outline: (§3)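 Ex-vivo assay in cynomolgus monkeys. The compound was given orally as a single dose (1 mg/kg or 3 mg/kg in 20% HPβCD). Platelet aggregation induced by haTRAP was then measured in samples taken after dosing, at time points up to 24 h.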

[10] = AUC (0-24h) in Sprague-Dawley rat at 300 mg/kg, po after 1 day; type: ADME, organism-based; set-up: time < 24 hr, dose 300 mg/kg, route oral; details: plasma
Outline: (§4)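 Fed male Sprague Dawley rats, four per group, given the compound orally once daily for 10 consecutive days in 0.4% methylcellulose (100 and 300 mg/kg groups). On day 1 and day 10, plasma concentrations of parent and hydroxylated metabolites were measured at 1, 2, 4, 8, 12 and 24 h, giving AUC(0-24 h) and Cmax.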

[11] = organism: Homo sapiens; assay: Effect on elevation of calcium level in human CASMC; type: functional
Outline: (§5)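 Human coronary artery smooth muscle cells were loaded with the fluorescent calcium dye Fluo-3, and intracellular calcium was read on a fluorometric imaging plate reader. Thrombin served as the agonist in the inhibition format. For the agonist check, cells were treated with the compound alone.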

[12] = Cmax in Sprague-Dawley rat at 300 mg/kg, po after 10 days; type: ADME, organism-based; set-up: dose 300 mg/kg, route oral; details: in vivo; outline: as §4
[13] = target: Cytochrome P450 3A4 (Homo sapiens, UniProt P08684); assay: Inhibition of cytochrome P450 3A4 in human liver microsomes up to 10 uM; type: ADME, Microsome; outline: as §2
Chain of Cytochrome P450 3A4 (P08684 whole entry): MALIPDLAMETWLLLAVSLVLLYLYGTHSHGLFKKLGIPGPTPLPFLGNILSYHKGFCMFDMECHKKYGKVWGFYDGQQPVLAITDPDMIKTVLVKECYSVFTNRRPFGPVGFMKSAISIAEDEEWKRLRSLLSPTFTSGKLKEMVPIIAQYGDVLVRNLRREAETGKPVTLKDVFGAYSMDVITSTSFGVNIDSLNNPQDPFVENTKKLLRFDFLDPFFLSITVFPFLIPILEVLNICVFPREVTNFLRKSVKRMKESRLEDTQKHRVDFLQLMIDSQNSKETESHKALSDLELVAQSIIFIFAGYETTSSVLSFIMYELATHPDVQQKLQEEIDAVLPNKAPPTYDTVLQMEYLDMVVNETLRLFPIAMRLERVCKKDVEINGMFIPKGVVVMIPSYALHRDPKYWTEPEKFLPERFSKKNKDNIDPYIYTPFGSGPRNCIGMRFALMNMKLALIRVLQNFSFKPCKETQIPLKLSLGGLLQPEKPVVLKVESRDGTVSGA

[14] = Cmax in Sprague-Dawley rat at 300 mg/kg, po after 1 day; type: ADME, organism-based; set-up: dose 300 mg/kg, route oral; details: in vivo; outline: as §4
[15] = system: Platelet; assay: Inhibition of haTRAP-induced platelet aggregation in cynomolgus monkey at 3 mg/kg; type: functional, organism-based; set-up: dose 3 mg/kg; details: Macaca fascicularis; outline: as §3
[16] = Oral absorption in cynomolgus monkey; type: ADME, organism-based, Macaca fascicularis; details: in vivo
[17] = target: Cytochrome P450 2C9 (Homo sapiens, UniProt P11712); assay: Inhibition of cytochrome P450 2C9 in human liver microsomes up to 10 uM; type: ADME, Microsome; outline: as §2
Chain of Cytochrome P450 2C9 (P11712 whole entry): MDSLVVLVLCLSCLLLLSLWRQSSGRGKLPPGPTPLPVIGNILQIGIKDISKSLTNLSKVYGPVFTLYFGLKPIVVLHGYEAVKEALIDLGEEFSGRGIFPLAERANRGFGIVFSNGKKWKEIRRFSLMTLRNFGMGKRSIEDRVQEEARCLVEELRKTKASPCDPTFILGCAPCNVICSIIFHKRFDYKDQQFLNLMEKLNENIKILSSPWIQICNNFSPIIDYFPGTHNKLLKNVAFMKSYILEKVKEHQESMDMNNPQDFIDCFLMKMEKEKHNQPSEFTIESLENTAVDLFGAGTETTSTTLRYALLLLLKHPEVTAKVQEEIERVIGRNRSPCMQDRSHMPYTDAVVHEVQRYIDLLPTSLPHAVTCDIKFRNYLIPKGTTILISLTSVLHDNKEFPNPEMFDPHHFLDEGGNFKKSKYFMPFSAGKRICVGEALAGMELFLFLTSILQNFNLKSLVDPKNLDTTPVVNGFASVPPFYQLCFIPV

[18] = Inhibition of thrombin-stimulated [3H]thymidine incorporation in human CASMC; type: functional
Outline: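 Human coronary artery smooth muscle cells were stimulated with thrombin. [3H]thymidine incorporation was measured, and an apparent Ki was derived.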

[19] = AUC (0-24h) in Sprague-Dawley rat at 300 mg/kg, po after 10 days; type: ADME, organism-based; set-up: time < 24 hr, dose 300 mg/kg, route oral; details: plasma; outline: as §4
[20] = Inhibition of thrombin-mediated activation of calcium transients in human CASMC; type: functional; outline: as §5
[21] = system: Platelet; assay: Inhibition of haTRAP-induced platelet aggregation in cynomolgus monkey at 1 mg/kg after 6 hrs; type: functional, organism-based; set-up: dose 1 mg/kg; details: Macaca fascicularis; outline: as §3
[22] = AUC (0-6h) in rat at 10 mg/kg, po; type: ADME, organism-based; set-up: time < 6 hr, dose 10 mg/kg, route oral; details: plasma
Outline: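 Rat oral pharmacokinetics at 10 mg/kg dosed in 20% HPβCD. Plasma exposure was reported as AUC(0-6).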

[23] = Solubility of the compound; type: physicochemical

C[C@H]1OC(=O)[C@@H]2C[C@@H]3CC(F)(F)CC[C@H]3[C@H](/C=C/c3ccc(-c4cccc(F)c4)cn3)[C@H]12
IC50 [1]: 15 nM

C[C@H]1OC(=O)[C@@H]2C[C@@H]3C[C@H](O)CC[C@H]3[C@H](/C=C/c3ccc(-c4cccc(C(F)(F)F)c4)cn3)[C@H]12
AUC(0-t) at 6 h [2]: 6130 ng·h/mL | Activity [3]: inactive | AUC(0-t) at 24 h [4]: 3060 ng·h/mL | Activity [5]: Not Active | IC50 [6]: 60 nM | Activity [7]: Not Active | bioavailability [8]: 89% | inhibition in vivo at 1 mg/kg [9]: 60% | AUC(0-t) at 24 h [10]: 93000 ng·h/mL | Activity [11]: inactive | Cmax [12]: 25000 ng/mL | Activity [13]: Not Active | Cmax [14]: 58000 ng/mL | Activity [15]: Active | IC50 [1]: 17 nM | Ki [1]: 11 nM | Fa [16]: 92% | Activity [17]: Not Active | Ki [18]: 22 nM | AUC at 24 h [19]: 41000 ng·h/mL | Ki [20]: 85 nM | Activity [21]: Active

C[C@H]1OC(=O)[C@@H]2C[C@@H]3C[C@H](O)CC[C@H]3[C@H](/C=C/c3ccc(-c4cc(Cl)ccc4Cl)cn3)[C@H]12
IC50 [1]: 97 nM

C[C@H]1OC(=O)[C@@H]2C[C@@H]3CC(=O)CC[C@H]3[C@H](/C=C/c3ccc(-c4cccc(C(F)(F)F)c4)cn3)[C@H]12
AUC(0-t) at 24 h [4]: 31 ng·h/mL

C[C@H]1OC(=O)[C@@H]2C[C@@H]3C[C@H](O)CC[C@H]3[C@H](/C=C/c3ccc(-c4cccc(F)c4)cn3)[C@H]12
IC50 [1]: 28 nM

C[C@H]1OC(=O)[C@@H]2C[C@@H]3C[C@@H](O)CC[C@H]3[C@H](/C=C/c3ccc(-c4cccc(C(F)(F)F)c4)cn3)[C@H]12
AUC(0-t) at 6 h [2]: 3150 ng·h/mL | AUC(0-t) at 24 h [4]: 73 ng·h/mL | AUC(0-t) at 24 h [10]: 18000 ng·h/mL | Cmax [12]: 47000 ng/mL | Cmax [14]: 11000 ng/mL | IC50 [1]: 23 nM | AUC at 24 h [19]: 81000 ng·h/mL | Activity [21]: Active

C[C@H]1OC(=O)[C@@H]2C[C@@H]3C[C@H](O)CC[C@H]3[C@H](/C=C/c3ccc(-c4ccccc4F)cn3)[C@H]12
IC50 [1]: 72 nM

Cc1cccc(-c2ccc(/C=C/[C@H]3[C@@H]4CCC(F)(F)C[C@H]4C[C@H]4C(=O)O[C@H](C)[C@@H]34)nc2)c1
IC50 [1]: 80 nM

C[C@H]1OC(=O)[C@@H]2C[C@H]3[C@@H](CCC[C@H]3O)[C@H](/C=C/c3ccc(-c4cccc(C(F)(F)F)c4)cn3)[C@H]12
IC50 [1]: 28 nM

C[C@H]1OC(=O)[C@@H]2C[C@@H]3CC(F)(F)CC[C@H]3[C@H](/C=C/c3ccc(-c4ccccc4Cl)cn3)[C@H]12
IC50 [1]: 11 nM

C[C@H]1OC(=O)[C@@H]2C[C@@H]3C[C@H](O)CC[C@H]3[C@H](/C=C/c3ccc(-c4cccc(Cl)c4)cn3)[C@H]12
IC50 [1]: 38.5 nM

C[C@H]1OC(=O)[C@@H]2C[C@H]3[C@@H](CCCC3(F)F)[C@H](/C=C/c3ccc(-c4cccc(C(F)(F)F)c4)cn3)[C@H]12
AUC(0-t) at 6 h [22]: 1200 ng·h/mL | IC50 [1]: 53 nM | solubility [23]: 5 µM (≈ 2.46 µg/mL)
